Here are results for 1 compound from PMC6736640 (ACS chemical neuroscience, 2018).

The target of the experiment is Asyn fibrils (Homo sapiens, UniProt P37840). In words: Radioligand competition binding on Asyn fibrils with [3H]1. Put shortly: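 Recombinant human Asyn fibrils at 150 nM incubated with 2 nM [3H]1 and test compound (1–1000 nM) in 30 mM Tris-HCl pH 7.4 with 0.1% BSA for 2 h at 37 °C. Bound ligand separated by vacuum filtration through 1.0 μm glass fiber filters, washed three times with cold buffer, and counted by scintillation after overnight incubation. Triplicates. EC50 from sigmoidal fit; Ki = EC50/(1+[radioligand]/Kd).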
(In a radioligand displacement assay an active substance lowers the binding of a labelled ligand.)

One may read the Kd as the free concentration of one partner at which half of the binding sites on the other are occupied at equilibrium, for simple one-to-one binding. High values mean weaker binding, low ones tighter binding. For the compound `COc1ccc(/C=C/c2cc(-c3nccs3)on2)cc1` [compound 1, (E)-3-(4-methoxystyryl)-5-(thiazol-2-yl)isoxazole], the affinity, expressed as Kd, was 47 nM.
